# Assay results reported in PubChem BioAssay.
# Values without a mark were called inactive. Activity calls are given as the source filed them.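 Rule for the calls, unless noted: active = viability at or below 10% of carrier control in both of two separate runs; inconclusive = viability at or below 10% in only one of the two runs; inactive = the rest.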
# Assay: SK-BR-3 cell growth inhibitors, pilot screen, 24 h, human (AID 572);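 note: compound exposure lasted between 18 and 24 h rather than exactly 24 h; 100% = carrier-treated control wells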
# Conditions: SK-BR-3 viability, CellTiter-Glo luminescence, at 10 µM, active compounds read low
row,Compound,viability
1,Nc1nc(N2CCCCC2)nc(N(c2ccccc2)c2ccccc2)n1,107%
2,O=C1c2ccccc2C(Nc2cccnc2)N1Cc1ccccc1Cl (stereo not drawn),93%
3,CCN1CCN(c2nc3c(c(=O)[nH]c(=O)n3C)n2CCSc2nc3ccccc3s2)CC1,95.5%
4,COc1cc(C(O)c2nc3ccccc3n2C)cc(OC)c1OC (stereo not drawn),91.5%
5,CCOC(=O)N1CCC(Nc2nc3ccccc3n3cnnc23)CC1,94%
6,COc1ccc(C2C(C(C)=O)=C(C)N=c3s/c(=C/c4ccc5c(c4)OCO5)c(=O)n32)cc1 (stereo not drawn),85%
7,CCOC(=O)C1=C(C)N(C)C(=O)NC1c1ccccc1OC (stereo not drawn),97%
8,CCCCS(=O)(=O)NC1=NCN(CCOC(=O)c2ccccc2)CN1,95.5%
9,COc1ccc(-n2c(Cc3cccn3C)nnc2SCC(=O)Nc2cccc(Cl)c2)cc1,103%
10,CCC1CCCCN1C(=O)CSc1nnc(-c2ccc(OC)cc2)o1 (stereo not drawn),98%
11,COc1ccc(N(CC(=O)Nc2ccc3c(c2)OCO3)S(=O)(=O)c2c(C)nn(C)c2C)cc1,90.5%
12,CCOc1ccc(C2CC(c3ccccc3C)n3nc(N)nc3N2)cc1 (stereo not drawn),87.5%
13,Cc1cc(N)n2nc(-c3ccccc3)cc2n1,95%
14,CCCCCn1c(CCNC(=O)CCC)nc2ccccc21,96.5%
15,O=C(c1ccc2c(c1)OCCO2)N1CCCCC1,117%
16,O=C(NCCc1c[nH]c2ccccc12)c1cnc2n(c1=O)CCS2,92%
17,CCc1cc(=O)n2[nH]c(C)c(-c3ccccc3OC)c2n1,80.5%
18,Cc1ccc(CSc2nc3c(c(=O)[nH]2)CCC3)cc1,86.5%
19,CN(CCNS(=O)(=O)c1ccc2c(c1)oc(=O)n2C)Cc1ccccc1,86%
20,COc1ccc(-c2nnc(SCC(=O)NC(C)c3ccccc3)o2)cc1 (stereo not drawn),94%

row,Compound,viability
1,CCOc1ccc(Cn2nnc(C(=O)Nc3cc(C)cc(C)c3)c2N)cc1,89.5%
2,CCCCCn1c(CN2CCN(C(=O)c3ccco3)CC2)nc2c1c(=O)n(C)c(=O)n2C,96.5%
3,CCN1CCN(Cc2ccc(NC(=O)Nc3ccccc3)cc2)CC1,82%
4,CCCN(CCC)C(=O)c1c(C)[nH]c(C(=O)OCC)c1C,98%
5,COc1cccc(C2CC(c3c(Cl)cccc3Cl)n3nc(N)nc3N2)c1 (stereo not drawn),97%
6,Cc1c(C(=O)OCc2ccccc2)[nH]c2c1C(=O)CC(c1ccco1)C2 (stereo not drawn),86.5%
7,Cn1c(=O)c2c(nc(SCCOc3ccc4ccc(=O)oc4c3)n2C)n(C)c1=O,98.5%
8,COc1ccc(NC(=O)CN(c2cc(C)cc(C)c2)S(=O)(=O)c2c(C)noc2C)cc1OC,89%
9,CCOc1ccc(N2CC(C(=O)Nc3ccccc3OC)CC2=O)cc1 (stereo not drawn),106%
10,CC(C)CNc1oc(-c2ccc(F)cc2)nc1C#N,108%
11,O=C(Nc1nnc(N2CCCCCC2)s1)c1cc(-c2ccc(Br)cc2)on1,97%
12,Cc1ccc(N=Cc2ccc[nH]2)c(O)c1,96%
13,CCCOC(=O)c1[nH]c2c(c1C)C(=O)CC(c1cc(OC)c(OC)c(OC)c1)C2 (stereo not drawn),89%
14,C=CCSc1nc2sc(C)c(C)c2c(=O)[nH]1,97.5%
15,O=C(c1ccc(Br)cc1)N1CCN(S(=O)(=O)c2ccccc2)CC1,113%
16,CN(C(=O)c1ccco1)c1nnc(C23CC4CC(CC(C4)C2)C3)s1,86%
17,COc1ccc(-c2nc3c(n2O)CCC/C3=N\O)cc1,89.5%
18,CC1CCC(NC(=O)C2(C)CCC(=O)N2Cc2cccnc2)CC1 (stereo not drawn),97%
19,Cc1cnc(NC(=O)CSc2nnc(COc3c(C)cccc3C)o2)s1,83%

# Assay: HUVEC growth inhibition – cell-based, human, primary screen (AID 575;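 active = viability at or below 30% in both replicate assays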;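 note: 100% = median of untreated cell wells with 0.1% DMSO on each plate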)
# Conditions: HUVEC proliferation, CellTiter-Glo luminescence, 72 h; at 10 µM; active compounds read low
# Outline: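 system = HUVEC primary cells | amount = 1250 cells/well | buffer or medium = supplemented EBM, 2% fetal bovine serum | dosing = single-point 10 µM, DMSO 0.1% final | times = 72 h compound incubation | detection = CTG luminescence | read-out = % viability relative to median vehicle-well signal on each plate | control set = vehicle and MePR control wells | format = collagen-coated 384-well format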
row,Compound,viability
1,Nc1nc(N2CCCCC2)nc(N(c2ccccc2)c2ccccc2)n1,69.3%
2,O=C1c2ccccc2C(Nc2cccnc2)N1Cc1ccccc1Cl (stereo not drawn),94.9%
3,CCN1CCN(c2nc3c(c(=O)[nH]c(=O)n3C)n2CCSc2nc3ccccc3s2)CC1,115%
4,COc1cc(C(O)c2nc3ccccc3n2C)cc(OC)c1OC (stereo not drawn),99.8%
5,CCOC(=O)N1CCC(Nc2nc3ccccc3n3cnnc23)CC1,85.8%
6,COc1ccc(C2C(C(C)=O)=C(C)N=c3s/c(=C/c4ccc5c(c4)OCO5)c(=O)n32)cc1 (stereo not drawn),91.7%
7,CCOC(=O)C1=C(C)N(C)C(=O)NC1c1ccccc1OC (stereo not drawn),88.2%
8,CCCCS(=O)(=O)NC1=NCN(CCOC(=O)c2ccccc2)CN1,104%
9,COc1ccc(-n2c(Cc3cccn3C)nnc2SCC(=O)Nc2cccc(Cl)c2)cc1,63.3%
10,CCC1CCCCN1C(=O)CSc1nnc(-c2ccc(OC)cc2)o1 (stereo not drawn),99.8%
11,COc1ccc(N(CC(=O)Nc2ccc3c(c2)OCO3)S(=O)(=O)c2c(C)nn(C)c2C)cc1,118%
12,CCOc1ccc(C2CC(c3ccccc3C)n3nc(N)nc3N2)cc1 (stereo not drawn),87.9%
13,Cc1cc(N)n2nc(-c3ccccc3)cc2n1,57.4%
14,CCCCCn1c(CCNC(=O)CCC)nc2ccccc21,79.6%
15,O=C(c1ccc2c(c1)OCCO2)N1CCCCC1,91.8%
16,O=C(NCCc1c[nH]c2ccccc12)c1cnc2n(c1=O)CCS2,81.8%
17,CCc1cc(=O)n2[nH]c(C)c(-c3ccccc3OC)c2n1,91.3%
18,Cc1ccc(CSc2nc3c(c(=O)[nH]2)CCC3)cc1,79.7%
19,CN(CCNS(=O)(=O)c1ccc2c(c1)oc(=O)n2C)Cc1ccccc1,90.7%
20,COc1ccc(-c2nnc(SCC(=O)NC(C)c3ccccc3)o2)cc1 (stereo not drawn),82%

row,Compound,viability
1,CCOc1ccc(Cn2nnc(C(=O)Nc3cc(C)cc(C)c3)c2N)cc1,80.4%
2,CCCCCn1c(CN2CCN(C(=O)c3ccco3)CC2)nc2c1c(=O)n(C)c(=O)n2C,92.8%
3,CCN1CCN(Cc2ccc(NC(=O)Nc3ccccc3)cc2)CC1,82.5%
4,CCCN(CCC)C(=O)c1c(C)[nH]c(C(=O)OCC)c1C,106%
5,COc1cccc(C2CC(c3c(Cl)cccc3Cl)n3nc(N)nc3N2)c1 (stereo not drawn),81.2%
6,Cc1c(C(=O)OCc2ccccc2)[nH]c2c1C(=O)CC(c1ccco1)C2 (stereo not drawn),7.06% (active)
7,Cn1c(=O)c2c(nc(SCCOc3ccc4ccc(=O)oc4c3)n2C)n(C)c1=O,102%
8,COc1ccc(NC(=O)CN(c2cc(C)cc(C)c2)S(=O)(=O)c2c(C)noc2C)cc1OC,110%
9,CCOc1ccc(N2CC(C(=O)Nc3ccccc3OC)CC2=O)cc1 (stereo not drawn),110%
10,CC(C)CNc1oc(-c2ccc(F)cc2)nc1C#N,103%
11,O=C(Nc1nnc(N2CCCCCC2)s1)c1cc(-c2ccc(Br)cc2)on1,99.2%
12,Cc1ccc(N=Cc2ccc[nH]2)c(O)c1,76.8%
13,CCCOC(=O)c1[nH]c2c(c1C)C(=O)CC(c1cc(OC)c(OC)c(OC)c1)C2 (stereo not drawn),88.7%
14,C=CCSc1nc2sc(C)c(C)c2c(=O)[nH]1,83.3%
15,O=C(c1ccc(Br)cc1)N1CCN(S(=O)(=O)c2ccccc2)CC1,103%
16,CN(C(=O)c1ccco1)c1nnc(C23CC4CC(CC(C4)C2)C3)s1,60.3%
17,COc1ccc(-c2nc3c(n2O)CCC/C3=N\O)cc1,67.4%
18,CC1CCC(NC(=O)C2(C)CCC(=O)N2Cc2cccnc2)CC1 (stereo not drawn),102%
19,Cc1cnc(NC(=O)CSc2nnc(COc3c(C)cccc3C)o2)s1,79.9%
